From ChEMBL document CHEMBL4020768 (Bioorg Med Chem Lett, 2017)

Columns and labels:
[1] = Selectivity ratio of Ki for recombinant rat sigma 2 receptor to Ki for recombinant human sigma 1 receptor
[2] = biological target: T1, Sigma intracellular receptor 2 (Rattus norvegicus, UniProt Q5U3Y7); assay: Displacement of (+)-[3H]-ditolylguanidine from recombinant rat sigma 2 receptor expressed in rat PC12 cell membranes after 90 mins in presence of sigma 1 receptor blocker (+)-SKF-10047 by scintillation counting method
T1 sequence (Q5U3Y7 whole entry): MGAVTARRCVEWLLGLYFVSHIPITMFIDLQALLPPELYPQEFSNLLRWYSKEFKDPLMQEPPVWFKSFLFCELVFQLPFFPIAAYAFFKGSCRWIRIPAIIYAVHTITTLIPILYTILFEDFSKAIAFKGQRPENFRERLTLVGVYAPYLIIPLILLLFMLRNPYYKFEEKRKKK
How it was run: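 PC-12 cell membranes (12-30 µg protein per reaction) in 50 mM Tris pH 8.0 with 30 nM [³H]DTG plus 1.8 µM (+)-SKF-10,047 to block σ1 sites; competitor at graded concentrations; 90 min at 37 °C; filtration through 0.3% PEI-soaked glass fiber filters; scintillation counting; two or three independent experiments in triplicate.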

[3] = biological target: Sigma non-opioid intracellular receptor 1 (Homo sapiens, UniProt Q99720); assay: Displacement of (+)-[3H]-pentazocine from recombinant human sigma 1 receptor expressed in baculovirus infected Sf9 insect cell membranes after 90 mins by scintillation counting method
Sequence of Sigma non-opioid intracellular receptor 1 (Q99720 whole entry): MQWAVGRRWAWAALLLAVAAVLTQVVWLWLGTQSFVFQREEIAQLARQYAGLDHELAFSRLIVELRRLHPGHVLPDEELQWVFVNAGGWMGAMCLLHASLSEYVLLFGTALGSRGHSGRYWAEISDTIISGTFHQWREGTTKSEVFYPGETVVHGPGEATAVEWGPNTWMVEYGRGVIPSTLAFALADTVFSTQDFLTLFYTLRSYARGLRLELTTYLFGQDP
How it was run: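 Human σ1 cloned in pFastBac, baculovirus-expressed in Sf9 cells (infected at 4 x 10⁶ cells/mL, 27 °C, harvested 48 h); washed membranes, 2.5 µg protein per reaction in 50 mM Tris pH 8.0 with 10 nM [³H](+)-pentazocine and 8 competitor concentrations 10 pM–100 µM; 90 min at 37 °C; filtration on PEI-soaked glass fiber filters; scintillation counting; two or three independent experiments in triplicate.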

## CC(C)(C)c1ccc(CCCN2CCCCC2)cc1
[1]
  Ratio Ki: 21
[2]
  Ki: 31.5 nM
[3]
  Ki: 1.5 nM

## c1ccc(CCCN2CCOCC2)cc1
[1]
  Ratio Ki: 3
[2]
  Ki: 2020 nM
[3]
  Ki: 706 nM

## CC1CN(CCCc2ccc(C(C)(C)C)cc2)CC(C)O1 (mixture of isomers)
[1]
  Ratio Ki: 9
[2]
  Ki: 77.9 nM
[3]
  Ki: 8.4 nM

## C[C@@H]1CN(CCCc2ccc(C(C)(C)C)cc2)C[C@@H](C)O1 (relative stereo)
[1]
  Ratio Ki: 29
[2]
  Ki: 66.1 nM
[3]
  Ki: 2.3 nM

## CC1CCN(CCCc2ccc(C(C)(C)C)cc2)CC1
[1]
  Ratio Ki: 3
[2]
  Ki: 13.8 nM
[3]
  Ki: 5.4 nM

## CC(C)(C)c1ccc(CCCN2CCOCC2)cc1
[1]
  Ratio Ki: 360
[2]
  Ki: 930 nM
[3]
  Ki: 2.6 nM

## CC(Cc1ccc(C(C)(C)C)cc1)CN1C[C@@H](C)O[C@@H](C)C1 (some centres undefined) [FENPROPIMORPH]
[2]
  Ki: 854 nM
